“And” between values parts separate entries of the source, which are not always exact repeats. Identical values can stand only once.
Key:
Settings in all cases: in vivo
Canis familiaris [1] = assay: The biodistribution of the [131I]-labeled compound in dog (mass= 5.7 kg), 2 hr after intravenous injection was evaluated in heart; type: ADME, organism-based, Canis lupus familiaris
In short: (§1)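 One female dog (5.7 kg) premedicated im with acepromazine maleate, then anesthetized iv with sodium nembutal/saline (1:1). Given 1.0 mCi iv of ¹³¹I-labeled agent. Killed 2 h post-dose with iv nembutal. Tissues excised, weighed and counted; blood, fat and muscle masses estimated as 7.5%, 27.5% and 40% of body weight. Expressed as % ID/organ and % ID·kg/g.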

Rattus norvegicus [2] = assay: The biodistribution of the [125I]-labeled compound in rats after intravenous injection was evaluated in blood at 4.00 hrs (ID.kg/g); type: ADME, organism-based
In short: (§2)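 Male Sprague-Dawley rats (250–300 g) under ether anesthesia were given an iv injection of no-carrier-added 125I-labelled agent (10–15 μCi in 0.1 mL saline). The agent was iodinated with chloramine-T in acetate buffer and purified by C-18 HPLC. Groups of N = 3 were killed at 0.25, 1 and 4 h. Blood and tissues were weighed and γ-counted. Values are % ID·kg/g, mean (range).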

Rattus norvegicus [3] = assay: The biodistribution of the [125I]-labeled compound in rats after intravenous injection was evaluated in thyroid at 1.00 hrs; value ranges from 1.69-2.41 (ID.kg/g); type: ADME, organism-based, Thyroid gland
In short: (§3)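 Male Sprague-Dawley rats (250–300 g) under ether anesthesia given iv 0.1 mL saline containing 10–15 μCi of NCA ¹²⁵I-labeled agent (chloramine-T iodination, HPLC-purified). Groups of 3 killed at 0.25, 1 and 4 h. Blood and tissues excised, weighed and γ-counted. Values are mean (range) of % injected dose × body mass (kg) per gram of tissue.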

Rattus norvegicus [4] = assay: The biodistribution of the [125I]-labeled compound in rats after intravenous injection was evaluated in muscle at 4.00 hrs; value ranges from 0.03-0.04 (ID.kg/g); type: ADME, organism-based, Muscle tissue; in short: as §3
Canis familiaris [5] = assay: The biodistribution of the [131I]-labeled compound in dog (mass= 5.7 kg), 2 hr after intravenous injection was evaluated in kidney; type: ADME, organism-based, Canis lupus familiaris; in short: as §1
Canis familiaris [6] = assay: The biodistribution of the [131I]-labeled compound in dog (mass= 5.7 kg), 2 hr after intravenous injection was evaluated in kidney (ID.kg/g); type: ADME, organism-based, Canis lupus familiaris; in short: as §1
Canis familiaris [7] = assay: The biodistribution of the [131I]-labeled compound in dog (mass= 5.7 kg), 2 hr after intravenous injection was evaluated in liver (ID.kg/g); type: ADME, organism-based, Canis lupus familiaris; in short: as §1
Canis familiaris [8] = assay: The biodistribution of the [131I]-labeled compound in dog (mass= 5.7 kg), 2 hr after intravenous injection was evaluated in lung (ID.kg/g); type: ADME, organism-based, Canis lupus familiaris; in short: as §1
Rattus norvegicus [9] = assay: The biodistribution of the [125I]-labeled compound in rats after intravenous injection was evaluated in brain at 4.00 hrs; value ranges from 0.25-0.41 (ID.kg/g); type: ADME, organism-based; in short: as §2
Rattus norvegicus [10] = assay: The biodistribution of the [125I]-labeled compound in rats after intravenous injection was evaluated in brain at 0.25 hrs; value ranges from 0.32-0.38 (ID.kg/g); type: ADME, organism-based; in short: as §2
Rattus norvegicus [11] = assay: The biodistribution of the [125I]-labeled compound in rats after intravenous injection was evaluated in fat at 4.00 hrs (ID.kg/g); type: ADME, organism-based, Adipose tissue; in short: as §2
Rattus norvegicus [12] = assay: The biodistribution of the [125I]-labeled compound in rats after intravenous injection was evaluated in liver at 0.25 hr; value ranges from 0.27-0.39 (ID.kg/g); type: ADME, organism-based
In short: (§4)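 Male Sprague-Dawley rats (250–300 g), under ether anesthesia, given 10–15 μCi of the NCA ¹²⁵I-labeled agent iv in 0.1 mL saline. Groups of N = 3 were killed at 0.25, 1 or 4 h. Blood and tissues were removed, weighed and counted in a γ-well scintillation counter. Values are mean % ID·kg/g (range).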

Canis familiaris [13] = assay: The biodistribution of the [131I]-labeled compound in dog (mass= 5.7 kg), 2 hr after intravenous injection was evaluated in adrenal (ID.kg/g); type: ADME, organism-based, Canis lupus familiaris; in short: as §1
Rattus norvegicus [14] = assay: The biodistribution of the [125I]-labeled compound in rats after intravenous injection was evaluated in adrenal at 0.25 hrs; value ranges from 1.43-1.71 (ID.kg/g); type: ADME, organism-based; in short: as §2
Rattus norvegicus [15] = assay: The biodistribution of the [125I]-labeled compound in rats after intravenous injection was evaluated in liver at 1.00 hrs; value ranges from 0.19-0.24 (ID.kg/g); type: ADME, organism-based; in short: as §4

CCCCN1CCN(c2ccc(I)cc2)CC1
Biodistribution (Canis familiaris [1]): 0.182% | Biodistribution (Rattus norvegicus [2]): 0.01 % ID·kg/g | Biodistribution (Rattus norvegicus [3]): 2.41% | Biodistribution (Rattus norvegicus [4]): 0.04% | Biodistribution (Canis familiaris [5]): 0.88% | Biodistribution (Canis familiaris [6]): 0.182% | Biodistribution (Canis familiaris [7]): 6.68% and 1.88% | Biodistribution (Canis familiaris [8]): 1.287% and 0.143% | Biodistribution (Rattus norvegicus [9]): 0.41% | Biodistribution (Rattus norvegicus [10]): 0.38% | Biodistribution (Rattus norvegicus [11]): 0.02% | Biodistribution (Rattus norvegicus [12]): 0.39% | Biodistribution (Canis familiaris [13]): 0.121% and 0.633% | Biodistribution (Rattus norvegicus [14]): 1.71% | Biodistribution (Rattus norvegicus [15]): 0.24%

From ChEMBL document CHEMBL1123589, “Phenylpiperazine-based radiopharmaceuticals for brain imaging. 3. Synthesis and evaluation of radioiodinated 1-alkyl-4-phenylpiperazines” (J Med Chem, 1987)
